ChEMBL document CHEMBL1154748, “4-Pyridylanilinothiazoles that selectively target von Hippel-Lindau deficient renal cell carcinoma cells by inducing autophagic cell death” (2010)
Activity calls are given as the source filed them. No cut-off for these calls is given here.

Test system: not listed separately
Assay: Growth inhibition of VHL-null human RCC4 cells after 4 days by XTT assay
Format: functional
Conditions: RCC4, 96 h
Procedure, shortened: (§1)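 XTT read-out: 5000 cells/well plated, vehicle or drug added next day, 4-day exposure. Then phenol red-free medium with 0.3 mg/mL XTT, 20% FCS and 2.65 μg/mL N-methyldibenzopyrazine methyl sulfate, 1-2 h at 37 °C, absorbance at 450 nm. GI50 by linear interpolation; single determinations in triplicate. Ratio is the intraexperiment RCC4-VHL GI50 / RCC4 GI50.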

SMILES | GI50
c1cc(-c2csc(Nc3ccc4c(c3)CCC4)n2)ccn1 | 2 µM
Cc1cccc(Nc2nc(-c3ccncc3Cl)cs2)c1 | 2.9 µM
Cc1cccc(Nc2nc(-c3ccncc3C#CCO)cs2)c1 | 0.24 µM
CC(=O)c1ccc(-c2cnccc2-c2csc(Nc3cccc(C)c3)n2)cc1 | 3.9 µM
Cc1cccc(Nc2nc(-c3ccncc3)c(C(N)=O)s2)c1 | 19.2 µM
c1ccc(Nc2nc(-c3ccccn3)cs2)cc1 | 35.1 µM
Clc1ccccc1Nc1nc(-c2ccncc2)cs1 | 27.6 µM
Cc1cccc(Nc2nc(-c3ccncc3F)cs2)c1 | 2 µM
Cc1cccc(Nc2nc(-c3ccnc(F)c3)cs2)c1 | 4.5 µM
Oc1ccccc1Nc1nc(-c2ccncc2)cs1 | 12.8 µM
Cc1cccc(Nc2nc(-c3ccncc3)c(CN3CCCCC3)s2)c1 | 13 µM
CCc1cccc(Nc2nc(-c3ccncc3)cs2)c1 | 2.5 µM
OCc1sc(Nc2ccc3c(c2)CCC3)nc1-c1ccncc1 | 6.8 µM
C#Cc1cc(-c2csc(Nc3cccc(C)c3)n2)ccn1 | 17.8 µM
Oc1ccc(Nc2nc(-c3ccncc3)cs2)cc1 | 5.3 µM
Cc1cccc(Nc2nc(-c3ccncc3[N+](=O)[O-])cs2)c1 | 8.2 µM
Cc1cccc(Nc2nc(-c3ccncc3)c(C)s2)c1 | 10 µM
Cc1ccc(Nc2nc(-c3ccncc3)cs2)cc1C | 6.5 µM
Cc1cccc(Nc2nc(-c3ccncc3CCCO)cs2)c1 | 6.8 µM
Cc1cccc(Nc2nc(-c3ccncc3)c(C(=O)N(C)C)s2)c1 | 16 µM
Fc1ccccc1Nc1nc(-c2ccncc2)cs1 | 14.3 µM
COc1ccccc1Nc1nc(-c2ccncc2)cs1 | 33.4 µM
Oc1ccc(Nc2nc(-c3ccccn3)cs2)cc1 | 36 µM
COCC#Cc1cnccc1-c1csc(Nc2cccc(C)c2)n1 | 0.62 µM

Test system: not listed separately
Assay: Ratio of IC50 for human RCC4-VHL cells to IC50 for VHL-null human RCC4 cells
Format: functional
Conditions: not given
Procedure, shortened: as §1

SMILES | RatioGI50
c1cc(-c2csc(Nc3ccc4c(c3)CCC4)n2)ccn1 | 10
Cc1cccc(Nc2nc(-c3ccncc3Cl)cs2)c1 | >13.8
Cc1cccc(Nc2nc(-c3ccncc3C#CCO)cs2)c1 | 11.9
CC(=O)c1ccc(-c2cnccc2-c2csc(Nc3cccc(C)c3)n2)cc1 | 9
Cc1cccc(Nc2nc(-c3ccncc3)c(C(N)=O)s2)c1 | >2
c1ccc(Nc2nc(-c3ccccn3)cs2)cc1 | 0.9
Clc1ccccc1Nc1nc(-c2ccncc2)cs1 | >1.4
Cc1cccc(Nc2nc(-c3ccncc3F)cs2)c1 | >20
Cc1cccc(Nc2nc(-c3ccnc(F)c3)cs2)c1 | >8.9
Oc1ccccc1Nc1nc(-c2ccncc2)cs1 | >3.1
Cc1cccc(Nc2nc(-c3ccncc3)c(CN3CCCCC3)s2)c1 | 1.9
CCc1cccc(Nc2nc(-c3ccncc3)cs2)c1 | 9.6
OCc1sc(Nc2ccc3c(c2)CCC3)nc1-c1ccncc1 | 1.4
C#Cc1cc(-c2csc(Nc3cccc(C)c3)n2)ccn1 | >2.2
Oc1ccc(Nc2nc(-c3ccncc3)cs2)cc1 | 8
Cc1cccc(Nc2nc(-c3ccncc3[N+](=O)[O-])cs2)c1 | 4.1
Cc1cccc(Nc2nc(-c3ccncc3)c(C)s2)c1 | >4
Cc1ccc(Nc2nc(-c3ccncc3)cs2)cc1C | 6.4
Cc1cccc(Nc2nc(-c3ccncc3CCCO)cs2)c1 | >5.9
Cc1cccc(Nc2nc(-c3ccncc3)c(C(=O)N(C)C)s2)c1 | >2.5
Fc1ccccc1Nc1nc(-c2ccncc2)cs1 | >2.8
COc1ccccc1Nc1nc(-c2ccncc2)cs1 | >1.2
Oc1ccc(Nc2nc(-c3ccccn3)cs2)cc1 | 0.7
COCC#Cc1cnccc1-c1csc(Nc2cccc(C)c2)n1 | 45

Test system: RCC4
Assay: Induction of autophagy in VHL-null human RCC4 cells assessed as intracytoplasmic vacuoles at 5 uM after 24 h
Conditions: not given

SMILES | Activity
c1cc(-c2csc(Nc3ccc4c(c3)CCC4)n2)ccn1 | Active
Cc1cccc(Nc2nc(-c3ccncc3Cl)cs2)c1 | Active
Cc1cccc(Nc2nc(-c3ccncc3C#CCO)cs2)c1 | Active
COCC#Cc1cnccc1-c1csc(Nc2cccc(C)c2)n1 | Active
